Laboratory results published in article PMC9989826 (Cell Reports, 2023).

How the values were obtained:
[1] = system: CCl4-intoxicated Nep−/− mice; experiment: Captopril or losartan co-treatment of CCl4-intoxicated Nep−/− mice; assay type: in vivo, mouse; settings: losartan 5 mg/kg/day or captopril 4 mg/kg/day for four weeks, vs non-treated fibrotic Nep−/− mice, n = 6
Outline: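 Nep−/− mice (C57BL/6J background, male and female, 10–12 weeks) exposed to CCl4 at 1L/min three times weekly for four weeks, with phenobarbital 3.0 mg/kg/day in drinking water. Losartan or captopril co-treatment ran through the same four weeks. Sirius red-stained sections scored by morphometry; portal pressure recorded in mm Hg; hepatic Col1a1 mRNA by qPCR. Mean ± SEM.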

[2] = system: fibrotic WT (C57BL6/J) mice; experiment: Entresto study: oral treatment of fibrotic WT mice; assay type: in vivo, mouse; settings: oral 100 mg/kg for 14 days; fibrotic mice vs control
Outline: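 Male and female WT mice, 10–12 weeks, made fibrotic over 7 weeks by i.p. CCl4 plus either ethanol in drinking water or Western diet. Entresto tablet (49mg/51mg) crushed and resuspended in 0.9% NaCl; valsartan and sacubitril prepared the same way. Dosed orally for 14 days until sacrifice. Portal pressure measured at the end; hepatic Col1a1 mRNA also assessed. Mean ± SEM.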

[3] = system: primary mouse HSC (WT and Nep−/−); experiment: mRNA expression; assay type: cell-based; settings: NPY 1 nM, 24 h
[4] = system: primary mouse HSC (WT and Nep−/−); experiment: Collagen gel contraction assay; assay type: cell-based; settings: primary mouse HSCs on collagen gels, NPY 0–100 nM, 0–48 h; Nep−/− vs WT
Outline: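 Primary HSCs were isolated from WT and Nep−/− mice and cultured at least one week until fully activated. 1 × 10^4 cells were embedded in 1 mg/mL collagen gels, in triplicate per group. […] Gel area was tracked from images taken at fixed camera distance over time, as % of initial surface; mean ± SEM, n = 3–6.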

[5] = system: primary mouse HSC (WT and Nep−/−); experiment: Western blot of ROCK, p-moesin and p-ERK in primary HSCs; assay type: cell-based; settings: NPY 1 nM, 24 h, compared with WT cells
Outline: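 Primary HSCs from WT and Nep−/− mice were cultured at least one week until fully activated. They were seeded at 300,000 cells/well in DMEM with 20% FBS, and buffers were free of Zn and EDTA. […] Protein was read by western blot with GAPDH as loading control.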

[6] = system: primary HSCs from Nep−/− mice; experiment: Immunofluorescence and confocal microscopy of collagen I and αSMA; assay type: cell-based, mouse; settings: full-length NPY, 24 h
Outline: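 Primary Nep−/− HSCs, activated by at least one week of culture, were serum-starved 12 h. […] Cells were fixed in 4% paraformaldehyde and permeabilized with 1% Triton X-100, each 10 min at 37°C, then blocked 1 h in 1% BSA. Anti-collagen I (1:50) and anti-α-SMA (1:200) ran overnight at 4°C, secondaries (1:3000) 2 h, with DAPI counterstain. Confocal fluorescence was quantified from three independent experiments.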

WT mice = experiment: Intraperitoneal injection of NPYFL or its C-terminal fragments in WT mice; assay type: in vivo, mouse; settings: i.p., 72 hours, n = 6/group
primary Nep−/− HSCs = experiment: Determination of cellular cAMP; assay type: cell-based, mouse; settings: serum starved, full-length NPY 1 nM or mix of C-terminal fragments 30 μM, 30 min (methods), 24 h (Figure 4F), n = 3–4
Outline: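 HSCs isolated from WT and Nep−/− mice were cultured at least one week (fully activated) in DMEM/20% FBS with penicillin-streptomycin, in Zn- and EDTA-free buffers. […] Competitive cAMP ELISA, normalised to total protein; mean ± SEM.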

## C[C@H](CS)C(=O)N1CCC[C@H]1C(=O)O [captopril]
[1]
  hepatic Col1a1 mRNA expression: significantly reduced
  portal pressure: significantly reduced

## CCCCc1nc(Cl)c(CO)n1Cc1ccc(-c2ccccc2-c2nn[nH]n2)cc1 [losartan]
[1]
  hepatic Col1a1 mRNA expression: significantly reduced
  portal pressure: significantly reduced

## CCOC(=O)[C@H](C)C[C@@H](Cc1ccc(-c2ccccc2)cc1)NC(=O)CCC(=O)O [sacubitril]
[2]
  portal pressure, single components of Entresto: Neither valsartan nor sacubitril were able to significantly reduce portal pressure

## CCCCC(=O)N(Cc1ccc(-c2ccccc2-c2nnn[nH]2)cc1)[C@H](C(=O)O)C(C)C [valsartan]
[2]
  portal pressure, single components of Entresto: Neither valsartan nor sacubitril were able to significantly reduce portal pressure

## Neuropeptide Y [NPY]
[3]; Nep−/− HSCs
  Col1a1 mRNA level: decreased
  Tgfβ1 mRNA level: decreased
[3]; Nep−/− HSCs, compared with WT control
  Acta2 mRNA expression: induced
[3]; WT HSCs
  Col1a1 mRNA level: increased
  Tgfβ1 mRNA level: increased
[4]
  HSC contraction (decrease of gel surface): induced more HSC contraction
[5]
  ROCK protein and p-moesin expression (western blot): increased further
[6]
  αSMA expression (immunofluorescence): increased
WT mice
  hepatic Acta2 mRNA expression: significantly induced
  hepatic mRNA expression of the main fibrotic markers, Col1a1 and Tgfβ1: induced
  portal pressure: increase
Primary Nep−/− HSCs
  cAMP measurements (pmol cAMP per mg of total protein): reduction
